From PubChem BioAssay
XBP1 UPR activ: adaptive UPR (XBP1) activation. 0.33% of 330,000 active. CHO-XBP1 luciferase reporter, IRE1-XBP1 UPR activation, luminescence; percent of tunicamycin response, DMSO as zero. activation, % at 20 µM;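 active means versus positive control, 20 µM dose yields 30% or more activation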;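 further: 100% = tunicamycin at 10 µg/mL and 0% = DMSO only wells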
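Material: CHO-XBP1 cells stably carrying IRE1-XBP1-driven luciferase reporter | Medium: F12 with 10% serum | Compound dosing: 20 µM single concentration, DMSO 1% | Incubation: Overnight seeding at 37 °C, 6 h compound treatment at 37 °C | Detection: Steady-Glo luminescence read | Read-out basis: % activation of reporter signal versus tunicamycin and DMSO controls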
Bfl-1 A1 inh: inhibitors of the anti-apoptotic protein A1, read as caspase activation | MEF A1-2A-BIM cells, Caspase-Glo 3/7 luminescence, 3 h; percent of clofoctol response, vehicle zero | caspase activation, % (test concentration not listed) | 0.066% of 330,000 active;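 active means over half of replicate activation scores above 10%, or exactly half above 10 with the replicate mean above 10; inconclusive means replicate mean below 10 yet half the replicates above 10; inactive means over half of replicates below 10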
CHOP UPR activ: apoptotic UPR (CHOP) activation. CHO-CHOP luciferase reporter, luminescence; percent of tunicamycin response over DMSO baseline. activation, % at 10 µM. 0.34% of 330,000 active;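 active means at 10 µM dose, activation of 40% or more, normalized to positive control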;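 further: 100% = tunicamycin at 10 µg/mL and 0% = DMSO alone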
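Assay system: CHO cells with stable CHOP pathway luciferase reporter; Buffer or medium: F12 plus 10% serum; Times: 16-18 h cell attachment, then 6 h compound exposure, 37 °C; Signal: luciferase luminescence; Read-out basis: percent activation relative to tunicamycin control; Control set: tunicamycin high control, DMSO low control.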
CHOP inhibitor: blocks CHOP induction under ER stress. CHO-K1 CHOP-promoter luciferase, tunicamycin-induced, 15-18 h. 3.8% of 220,000 active. inhibition, % at 10 µM;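 active means compounds that reduced the stress-induced luciferase reporter signal by more than about 70% of percent inhibition, limit read from the data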;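 further: 0% = tunicamycin plus vehicle and 100% = wells without tunicamycin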
Numbers without * were called inactive; ? = inconclusive; . = no result given. The entries come from a sample that favours hits as a whole.

SMILES	XBP1 UPR activ	Bfl-1 A1 inh	CHOP UPR activ	CHOP inhibitor
O=C(CNCC1CCCCC1)Nc1ccccc1N1CCCCC1	2	0	0	79*
CCCN(CCC)C1Sc2ccc(C(=O)OC)cc2NC1=O (stereo not drawn)	-2	1	0	82*
O=C(CSCc1ccc(Cl)cc1)N/N=C/c1ccc(Cl)cc1Cl	0	-1	0	91*
O=C(Nc1ccccc1C(=O)Nc1nnc(C(F)(F)F)s1)c1ccccc1	2	0	6	88*
Cc1c(C(=O)OC(C)C)sc(N)c1C(=O)OC(C)C	6	0	3	82*
O=C(Oc1nsnc1N1CCOCC1)N1CCOCC1	-1	0	-2	71*
CCOc1cc(/C=C2\CCCC(C(=O)C(F)(F)F)=C2O)ccc1O	0	1	1	75*
Cc1ccc(NC(=O)CSc2nnnn2-c2ccc3c(c2)OCO3)cc1C	-4	0	-4	92*
CC(C)(C)C(=O)Nc1sc2c(c1C#N)CCC2	-2	-1	0	41
CNc1nc(SCC(=O)Nc2ccccc2)nc(N2CCOCC2)n1	0	1	1	.
O=C(CNS(=O)(=O)c1ccc(Br)s1)NCc1ccccc1	-2	0	0	.
Cc1cccc(/C=N/NC(=O)Cc2ccc(Cl)cc2)c1O	-6	2	1	.
O=C(NNC1=Nc2cccc3cccc1c23)c1ccccc1Br	2	-1	0	90*
COc1ccccc1NC(=O)Cn1c(=O)n(-c2ccccc2)c(=O)c2oc3ccccc3c21	-3	0	3	81*
c1cnc(SCCOc2cccc3ccccc23)nc1	3	0	2	76*
Cc1ccc(-c2[nH][nH]c(=O)c(=O)c2N=Nc2ccccc2)cc1	5	-1	0	75*
O=S(=O)(NCCCN1CCOCC1)c1ccc(Cl)s1	-1	0	-1	3
CCCCC(=O)N(CCOC)c1nnc(-c2ccccc2C)s1	4	1	2	74*
CCOP(=O)(OCC)c1nc(-c2ccc(Cl)cc2)oc1NCc1ccccc1	-3	-1	-2	92*
COc1ccc(C(C)NC(=O)c2ccncc2)cc1OC (stereo not drawn)	-9	0	3	.
O=[N+]([O-])c1cc(Cl)ccc1Sc1cccc2cccnc12	3	0	0	51
CCNc1nc(Sc2ccc(C)cc2)cc(C(F)(F)F)n1	4	0	-1	87*
COc1cccc(C(=O)N2N=C(c3cccc(OC)c3)CC2(O)C(F)(F)F)c1 (stereo not drawn)	-2	0	1	68
Cc1ccc(/C=N/NC(=O)CCCOc2ccc(Cl)cc2Cl)cc1[N+](=O)[O-]	-5	1	0	40
N#C/C(=C/c1ccc(-c2ccc(S(N)(=O)=O)cc2)o1)C(=O)Nc1ccccc1	10	-1	1	39
SMILES	XBP1 UPR activ	Bfl-1 A1 inh	CHOP UPR activ	CHOP inhibitor
CC(c1ccco1)N(C(=O)C12CC3(C)CC(C)(CC(C)(C3)C1)C2)c1ccccn1 (stereo not drawn)	-2	1	-1	86*
O=C(Nc1ccc(Cl)c([N+](=O)[O-])c1)Nc1nc2ccccc2s1	0	0	2	92*
CCCCCCNC(=O)c1c(O)c2ccccc2[nH]c1=O	1	-1	1	88*
O=[N+]([O-])c1ccc(N/N=C\c2ccccc2OCc2ccccc2)cc1	0	0	2	76*
CC(=O)c1ccc(-n2nnnc2SCC(=O)Nc2sc(C)c(C)c2C#N)cc1	2	0	2	81*
O=C(Nc1cccc(C(F)(F)F)c1)c1cccnc1NCCc1ccccc1	3	0	4	75*
Cn1c(=O)oc2cc(S(=O)(=O)N3CCC(C(=O)NCc4cccs4)CC3)ccc21	-2	0	-1	75*
CC(C)(C)C(=O)NC1(C(F)(F)F)NC(=O)N(c2ccccc2F)C1=O (stereo not drawn)	-3	1	2	-1
O=C(C1CCCN(S(=O)(=O)c2cc(Cl)ccc2Cl)C1)N1CCCC1 (stereo not drawn)	-8	-1	0	.
COc1ccc(Nc2nc(N3CCCC3)nc(N3CCOCC3)n2)cc1	2	1	-3	.
Cc1cc(NS(=O)(=O)c2ccc(NC(=O)c3ccccc3C)cc2)no1	-1	-1	0	.
CC(C)CC(=O)NC(=S)NNC(=O)c1ccc(NC(=O)C2CCCCC2)cc1	2	1	1	72*
O=C(Nc1ccc(N2CCN(C(=O)c3ccc(Cl)cc3)CC2)cc1)c1cc2ccccc2o1	-1	0	5	-4
COc1cccc(-c2nnn(CC(=O)N(CC(C)C)C3CCS(=O)(=O)C3)n2)c1 (stereo not drawn)	-1	-2	1	.
COC(=O)c1c(NC(=O)COC(=O)c2ccccc2O)sc2c1CCCCC2	2	0	2	10
CC/C(=C(\c1ccccc1)c1ccc(OCCN(C)C)cc1)c1ccccc1	-1	0	3	-2
O=C(C(Cc1ccccc1)n1cccc1)N1CCN(c2ccccc2)CC1 (stereo not drawn)	0	-1	1	78*
CCCCn1c(NC(=O)c2ccco2)c(S(=O)(=O)c2ccc(C)cc2)c2nc3ccccc3nc21	.	.	.	21
O=[N+]([O-])c1cccnc1N1CCC(c2cc(-c3ccc(Cl)cc3Cl)n[nH]2)CC1	1	0	-1	92*
Cc1cccc(NC(=S)N(CCc2nc3cc(C)c(C)cc3[nH]2)Cc2cccnc2)c1	4	0	2	80*
Cc1ccc(-c2cc(C(=O)N3CC4(C)CC3CC(C)(C)C4)no2)cc1 (stereo not drawn)	-3	1	0	.
N#CCC(=O)N/N=C/c1cc(Br)ccc1OCc1cccc2ccccc12	7	1	3	.
CC(C)c1ccc(NS(=O)(=O)c2ccc(-n3cccn3)cc2)cc1	0	0	1	.
CN(C(=O)c1cccs1)C1(C)CCS(=O)(=O)C1 (stereo not drawn)	-1	0	-1	.
O=C(O)c1cccc(N/N=C/c2cccs2)c1	-7	-8	-11	84*
NNc1nc2c(-c3ccc(Cl)cc3)nnn2c2ccccc12	1	-6	8	91*
O=C(N/N=C/C=C/c1cccc([N+](=O)[O-])c1)C(O)c1ccccc1 (stereo not drawn)	0	0	3	17
Cc1ccc(Nc2nc(C)c(CCC(C)C)c(=O)[nH]2)cc1	-7	0	2	78*
Cc1ccc(-c2nc3ccccc3o2)cc1NC(=S)NC(=O)c1cc2ccccc2o1	.	0	.	85*
